Laboratory results as given in ChEMBL document CHEMBL3797084, “Design and evaluation of novel oxadiazole derivatives as potential prostate cancer agents” (Bioorg Med Chem Lett, 2016).

Assays:
LNCaP = assay: Cytotoxicity against human LNCAP cells assessed as growth inhibition after 24 hrs by sulforhodamine B assay; assay type: functional, cell-based
Summary of the method: (§1)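 LNCaP and PC-3 were kept as monolayers in RPMI with 10% heat-inactivated FBS and penicillin/streptomycin at 37 °C in 5% CO2. Cells were seeded, left overnight, then treated at various concentrations in triplicate wells for 24 h. They were fixed with 10% TCA for 1 h at 4 °C and stained 10 min with 0.4% SRB in 1% acetic acid. Bound dye was solubilized in Tris-HCl and read at 564 nm. IC50 came from a Boltzmann sigmoidal nonlinear fit, as the mean of at least three experiments.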

[1] = Cytotoxicity against human PC3 cells assessed as growth inhibition after 24 hrs by sulforhodamine B assay; assay type: functional, cell-based; details: PC-3, 24 h; summary of the method: as §1
[2] = Cell cycle arrest in human PC3 cells assessed as accumulation at sub G0/G1 phase at 0.2 uM after 48 hrs by propidium iodide staining-based flow cytometry (reference value: 1.6%); assay type: functional; details: PC-3
[3] = Cell cycle arrest in human PC3 cells assessed as accumulation at G0/G1 phase at 0.2 uM after 48 hrs by propidium iodide staining-based flow cytometry (reference value: 58%); assay type: functional; details: PC-3
[4] = Cell cycle arrest in human PC3 cells assessed as accumulation at S phase at 0.2 uM after 48 hrs by propidium iodide staining-based flow cytometry (reference value: 6.9%); assay type: functional; details: PC-3
[5] = Cell cycle arrest in human PC3 cells assessed as accumulation at G2/M phase at 0.2 uM after 48 hrs by propidium iodide staining-based flow cytometry (reference value: 25.1%); assay type: functional; details: PC-3
PC-3 [6] = assay: Induction of apoptosis in human PC3 cells assessed as early apoptotic cells at 0.2 uM after 48 hrs by propidium iodide staining-based flow cytometry (reference value: 4.4%); assay type: functional
PC-3 [7] = assay: Induction of apoptosis in human PC3 cells assessed as late apoptotic cells at 0.2 uM after 48 hrs by propidium iodide staining-based flow cytometry (reference value: 4.2%); assay type: functional
PC-3 [8] = assay: Induction of apoptosis in human PC3 cells assessed as necrotic cells at 0.2 uM after 48 hrs by propidium iodide staining-based flow cytometry (reference value: 0.4%); assay type: functional
PC-3 [9] = assay: Induction of apoptosis in human PC3 cells assessed as viable cells at 0.2 uM after 48 hrs by propidium iodide staining-based flow cytometry (reference value: 91%); assay type: functional; details: PC-3, 48 h, read-out: Activity

## O=C(Nc1nnc(-c2ccccc2)o1)c1ccccc1
LNCaP
  IC50: 1.33 µM
[1]
  IC50: 0.22 µM
[2]
  Activity: 12.1%
[3]
  Activity: 50.8%
[4]
  Activity: 9%
[5]
  Activity: 21.2%
PC-3 [6]
  Activity: 13.2%
PC-3 [7]
  Activity: 15.8%
PC-3 [8]
  Activity: 21.3%
PC-3 [9]
  viability at 0.2 µM: 49.7%

## O=C(Nc1nnc(-c2ccccc2)o1)c1ccc2ccccc2c1
LNCaP
  IC50: 32.3 µM
[1]
  IC50: 26 µM

## O=c1[nH]cc(F)c(=O)[nH]1 [FLUOROURACIL]
LNCaP
  IC50: 0.03 µM
[1]
  IC50: 0.03 µM

## O=S(=O)(Nc1nnc(-c2ccc(C(F)(F)F)cc2)o1)c1ccc2ccccc2c1
LNCaP
  IC50: 3.9 µM
[1]
  IC50: 22.2 µM

## O=S(=O)(Nc1nnc(-c2ccc(C(F)(F)F)cc2)o1)c1ccccc1
LNCaP
  IC50: 2.5 µM
[1]
  IC50: 8.34 µM

## O=S(=O)(Nc1nnc(-c2ccc3ccccc3c2)o1)c1ccc2ccccc2c1
LNCaP
  IC50: 3.2 µM
[1]
  IC50: 47.8 µM

## O=C(Nc1nnc(-c2ccc3ccccc3c2)o1)c1ccc(C(F)(F)F)cc1
LNCaP
  IC50: 6.55 µM
[1]
  IC50: 11.1 µM
